Source: ChEMBL document CHEMBL1128414, “Steroidal affinity labels of the estrogen receptor. 2. 17 alpha-[(Haloacetamido)alkyl]estradiols” (J Med Chem, 1995)
The source made the active and inactive calls. The rule behind the calls is not given here.

Tests used:
[1] = target: T1, Estrogen receptor (Ovis aries) (UniProt P49885+Q9TU15); test: In vitro agonist/antagonist activity in estrogen regulated transcriptional activation assay; assay type: functional; settings: filed as partial agonist
[2] = target: T1, Estrogen receptor (Ovis aries)
[3] = target: T1, Estrogen receptor (Ovis aries); test: (§1) Irreversible inhibition of [3H]estradiol binding to lamb uterine estrogen receptor; assay type: protein assay
In short: (§2)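 Lamb uterine cytosol (4 mg protein/mL, immature lamb uteri, 20 mM Tris-HCl) adjusted to pH 8.5 with NaOH, preincubated 4 h at 0 °C with 10 nM–10 µM compound or no steroid. Charcoal treatment for 30 min at 0 °C, then centrifugation. […] Specific binding is expressed as % of unexposed cytosol. IC50 is the concentration giving 50% irreversible inhibition; duplicates in two experiments.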

[4] = target: T1, Estrogen receptor (Ovis aries); test: Relative efficiency(RE) in irreversible inhibition of lamb uterine estrogen receptor relative to iodoacetamide 23
[5] = target: Estrogen receptor (Ovis aries, UniProt P49885+Q9TU15); test: as §1; assay type: protein assay; in short: as §2
[6] = target: T1, Estrogen receptor (Ovis aries); test: In vitro antagonist activity in estrogen regulated transcriptional activation assay; assay type: functional; settings: filed as antagonist
[7] = target: T1, Estrogen receptor (Ovis aries); test: In vitro agonist activity in estrogen regulated transcriptional activation assay; assay type: functional; settings: filed as agonist

Compound	Hormonal activity [1]	RAC app [2]	Covalent binding [3]	RE [4]	IC50 [5] [nM]	Hormonal activity [6]	Hormonal activity [7]
C[C@]12CC[C@@H]3c4ccc(O)cc4CC[C@H]3[C@@H]1CC[C@@]2(O)CCCNC(=O)CI	Partial agonist	0.0084	Active	1	18	–	–
C[C@]12CC[C@@H]3c4ccc(O)cc4CCC3[C@@H]1CC[C@@]2(O)CNC(=O)CBr (single isomer, unassigned)	–	0.0076	Active	0.0019	9700	Antagonist	–
C[C@]12CC[C@@H]3c4ccc(O)cc4CC[C@H]3[C@@H]1CC[C@@]2(O)CCCNC(=O)CBr	Partial agonist	0.019	Active	0.34	53	–	–
C[C@]12CC[C@@H]3c4ccc(O)cc4CC[C@H]3[C@@H]1CC[C@@]2(O)CCNC(=O)CBr	Partial agonist	0.017	Active	0.011	1600	–	–

Results, then the compound that gave them:

Hormonal activity [1]	RAC app [2]	Covalent binding [3]	RE [4]	IC50 [5] [nM]	Hormonal activity [6]	Hormonal activity [7]	Compound
Partial agonist	0.0084	inactive	–	–	–	–	CC(=O)NCCC[C@]1(O)CC[C@H]2[C@@H]3CCc4cc(O)ccc4[C@H]3CC[C@@]21C
–	0.15	inactive	–	–	–	Agonist	C[C@]12CC[C@@H]3c4ccc(O)cc4CC[C@H]3[C@@H]1CC[C@@]2(O)CCOS(C)(=O)=O
